Results as given in ChEMBL document CHEMBL1122615, “Design and synthesis of naltrexone-derived affinity labels with nonequilibrium opioid agonist and antagonist activities. Evidence for the existence of different mu receptor subtypes in different tissues” (J Med Chem, 1984).
pIC50: −log10 of the molar value. Values joined by “and” are separate entries in the source; they are usually repeats but may differ in a detail not shown here. Equal values may be shown once. Active and inactive are the calls of the source. The calls are words filed in the database; no cut-off is given here.

Key:
Cavia porcellus [1] = species on record: Cavia porcellus; assay: The agonist potency in the guinea pig ileal longitudinal muscle preparation (GPI) was determined relative to morphine as control; format: functional, Muscle tissue
Cavia porcellus [2] = species on record: Cavia porcellus; assay: (§1) Compound was tested for persistent effect, percent inhibition of twitch that is not reversed by >=20 washings following 30 -min incubation at 200 nM; format: functional
Mus musculus [3] = species on record: Mus musculus; assay: The agonist potency was assessed by measuring the inhibition of contraction at a single concentration (30 nM).; format: functional
[4] = molecular target: Mu-type opioid receptor (Mus musculus) (UniProt P42866); assay: Irreversible antagonist activity at mouse vas deferens mu receptor against DADLE after 30 min at 200 nM; format: functional, tissue-based
Mu-type opioid receptor (Mus musculus), sequence (P42866 whole entry): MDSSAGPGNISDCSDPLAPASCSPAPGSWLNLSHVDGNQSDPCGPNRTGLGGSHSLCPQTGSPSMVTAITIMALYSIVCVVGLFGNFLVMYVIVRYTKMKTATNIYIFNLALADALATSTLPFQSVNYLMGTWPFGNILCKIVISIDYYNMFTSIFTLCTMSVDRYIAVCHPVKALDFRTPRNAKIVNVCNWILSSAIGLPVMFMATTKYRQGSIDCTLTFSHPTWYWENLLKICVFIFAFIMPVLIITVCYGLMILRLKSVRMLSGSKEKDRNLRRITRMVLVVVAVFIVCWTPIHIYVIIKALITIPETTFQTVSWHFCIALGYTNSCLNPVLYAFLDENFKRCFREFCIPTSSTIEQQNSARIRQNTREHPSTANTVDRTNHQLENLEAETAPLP

[5] = molecular target: Mu-type opioid receptor (Homo sapiens) (UniProt P35372); assay: Compound was tested for irreversible antagonist activity at mu receptor by determining by ileal response to morphine after 30 min incubation at 200 nM; format: functional
Mu-type opioid receptor (Homo sapiens), sequence (P35372 whole entry): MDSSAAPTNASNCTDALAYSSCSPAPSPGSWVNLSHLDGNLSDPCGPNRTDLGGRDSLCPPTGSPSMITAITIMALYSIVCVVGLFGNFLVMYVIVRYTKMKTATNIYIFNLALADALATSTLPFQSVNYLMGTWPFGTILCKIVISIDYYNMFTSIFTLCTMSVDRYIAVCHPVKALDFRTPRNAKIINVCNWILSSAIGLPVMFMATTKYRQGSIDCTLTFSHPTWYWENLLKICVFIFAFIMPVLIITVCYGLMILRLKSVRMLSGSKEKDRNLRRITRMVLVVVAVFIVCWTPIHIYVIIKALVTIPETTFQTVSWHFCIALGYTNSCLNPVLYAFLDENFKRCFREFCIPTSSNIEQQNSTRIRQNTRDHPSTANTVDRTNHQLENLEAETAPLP

[6] = molecular target: Mu-type opioid receptor (Homo sapiens) (UniProt P35372); assay: Irreversible antagonist activity at mu receptor by determining by ileal response to morphine after 30 min incubation at 20 nM; format: functional
[7] = molecular target: Mu-type opioid receptor (Homo sapiens) (UniProt P35372); assay: Compound was tested for irreversible antagonist activity at mu receptor by determining by MVD response to DADLE after 30 min incubation at 30 nM; format: functional
[8] = molecular target: Mu-type opioid receptor (Homo sapiens) (UniProt P35372); assay: Compound was tested for irreversible antagonist activity at mu receptor by determining by MVD response to morphine after 30 min incubation at 200 nM; format: functional
[9] = (§2) Compound was tested for irreversible antagonist activity at kappa receptor by determining by ileal response to ethylketazocine after 30 min incubation at 1000 nM; format: functional
[10] = molecular target: Kappa-type opioid receptor (Homo sapiens) (UniProt P41145); assay: Irreversible antagonist activity at kappa receptor as ileal response to ethylketazocine after 30 min incubation at 20 nM; format: functional
Kappa-type opioid receptor (Homo sapiens), sequence (P41145 whole entry): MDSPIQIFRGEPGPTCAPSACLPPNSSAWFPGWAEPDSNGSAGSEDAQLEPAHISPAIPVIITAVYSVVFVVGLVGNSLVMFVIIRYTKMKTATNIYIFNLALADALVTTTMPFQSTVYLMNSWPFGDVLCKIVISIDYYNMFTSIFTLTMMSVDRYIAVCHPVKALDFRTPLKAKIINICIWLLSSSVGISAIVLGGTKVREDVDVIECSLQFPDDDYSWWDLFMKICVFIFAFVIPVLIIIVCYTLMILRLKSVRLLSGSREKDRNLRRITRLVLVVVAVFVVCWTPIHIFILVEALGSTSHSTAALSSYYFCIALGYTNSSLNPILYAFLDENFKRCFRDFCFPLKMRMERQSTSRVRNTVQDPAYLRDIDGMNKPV

[11] = The relative rate (to beta FNA) in the reaction of Michael acceptors with cysteine at pH 7.4 at 25 degree Celsius in the presence of 13 fold excess cysteine was reported for half-life.; format: ADME
Summary of the method: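 Reaction with a 13-fold excess of cysteine at pH 7.4, 25 °C under rapid stirring; aliquots quenched by acidification to pH 1 at timed intervals. Remaining compound quantified by reversed-phase HPLC (UV 254 nm, internal standard), four intervals in duplicate. Half-life taken from the slope of log amount remaining vs time; rate expressed relative to β-FNA.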

[12] = molecular target: Mu-type opioid receptor (Homo sapiens) (UniProt P35372); assay: Compound was tested for irreversible antagonist activity at mu receptor by determining by MVD response to DADLE after 30 min incubation at 100 nM; format: functional
[13] = molecular target: Mu-type opioid receptor (Homo sapiens) (UniProt P35372); assay: Compound was tested for irreversible antagonist activity at mu receptor by determining by ileal response to morphine after 30 min incubation at 1000 nM; format: functional
[14] = molecular target: Mu-type opioid receptor (Homo sapiens) (UniProt P35372); assay: Compound was tested for irreversible antagonist activity at mu receptor by determining by MVD response to morphine after 30 min incubation at 100 nM; format: functional
[15] = molecular target: Kappa-type opioid receptor (Homo sapiens) (UniProt P41145); assay: as §2; format: functional
Mus musculus [16] = species on record: Mus musculus; assay: (§3) The agonist potency was assessed by measuring the inhibition of contraction at a single concentration (200 nM).; format: functional
Mus musculus [17] = species on record: Mus musculus; assay: Compound was tested for persistent effect, percent inhibition contraction that is not reversed significantly by >=20 washings following a 30 min incubation at 200 nM.; format: functional
[18] = molecular target: Kappa-type opioid receptor (Homo sapiens) (UniProt P41145); assay: Compound was tested for irreversible antagonist activity at kappa receptor by determining by ileal response to ethylketazocine after 30 min incubation at 200 nM; format: functional
Cavia porcellus [19] = species on record: Cavia porcellus; assay: Compound was tested for persistent effect, percent inhibition of twitch that is not reversed by >=20 washings following 30 -min incubation at 20 nM; format: functional
Mus musculus [20] = species on record: Mus musculus; assay: Compound was tested for persistent effect, percent inhibition contraction that is not reversed significantly by >=20 washings following a 30 min incubation at 20 nM.; format: functional
[21] = molecular target: Mu-type opioid receptor (Homo sapiens) (UniProt P35372); assay: Compound was tested for irreversible antagonist activity at mu receptor by determining by MVD response to DADLE after 30 min incubation at 10 nM; format: functional
[22] = molecular target: Mu-type opioid receptor (Homo sapiens) (UniProt P35372); assay: Compound was tested for irreversible antagonist activity at mu receptor by determining by MVD response to DADLE after 30 min incubation at 20 nM; format: functional
[23] = molecular target: Mu-type opioid receptor (Homo sapiens) (UniProt P35372); assay: Compound was tested for irreversible antagonist activity at mu receptor by determining by MVD response to DADLE after 30 min incubation at […]; format: functional
[24] = molecular target: Mu-type opioid receptor (Homo sapiens) (UniProt P35372); assay: Compound was tested for irreversible antagonist activity at mu receptor by determining by MVD response to morphine after 30 min incubation at 20 nM; format: functional
Cavia porcellus [25] = species on record: Cavia porcellus; assay: Evaluated for the inhibition concentration in the guinea pig ileal longitudinal muscle preparation (GPI); format: functional, Muscle tissue
Cavia porcellus [26] = species on record: Cavia porcellus; assay: Compound was tested for persistent effect, percent inhibition of twitch that is not reversed by >=20 washings following 30 -min incubation at 20 nM; none; format: functional
Cavia porcellus [27] = species on record: Cavia porcellus; assay: Compound was tested for persistent effect, percent inhibition of twitch that is not reversed by >=20 washings following 30 -min incubation at 200 nM; none; format: functional
[28] = molecular target: Kappa-type opioid receptor (Homo sapiens) (UniProt P41145); assay: Compound was tested for irreversible antagonist activity at kappa receptor by determining by ileal response to ethylketazocine after 30 min incubation at 20 nM; format: functional
[29] = molecular target: Mu-type opioid receptor (Homo sapiens) (UniProt P35372); assay: Compound was tested for irreversible antagonist activity at mu receptor by determining by ileal response to morphine after 30 min incubation at 20 nM; format: functional
Cavia porcellus [30] = species on record: Cavia porcellus; assay: as §1; format: functional; remark: listed apart in the source
Mus musculus [31] = species on record: Mus musculus; assay: as §3; format: functional; remark: listed apart in the source
Mus musculus [32] = species on record: Mus musculus; assay: Compound was tested for persistent effect, percent inhibition contraction that is not reversed significantly by >=20 washings following a 30 min incubation at 3 nM.; format: functional
[33] = molecular target: Kappa-type opioid receptor (Homo sapiens) (UniProt P41145); assay: Compound was tested for irreversible antagonist activity at kappa receptor by determining by ileal response to ethylketazocine after 30 min incubation at 10 nM; format: functional
[34] = molecular target: Mu-type opioid receptor (Homo sapiens) (UniProt P35372); assay: Compound was tested for irreversible antagonist activity at mu receptor by determining by ileal response to morphine after 30 min incubation at 10 nM; format: functional
[35] = molecular target: Mu-type opioid receptor (Homo sapiens) (UniProt P35372); assay: Compound was tested for irreversible antagonist activity at mu receptor by determining by MVD response to DADLE after 30 min incubation at 3 nM; format: functional
[36] = molecular target: Mu-type opioid receptor (Homo sapiens) (UniProt P35372); assay: Compound was tested for irreversible antagonist activity at mu receptor by determining by MVD response to Morphine after 30 min incubation at 200 nM; format: functional
[37] = molecular target: Mu-type opioid receptor (Homo sapiens) (UniProt P35372); assay: Compound was tested for irreversible antagonist activity at mu receptor by determining by MVD response to ethylketazocine after 30 min incubation at 200 nM; format: functional
Mus musculus [38] = species on record: Mus musculus; assay: The agonist potency was assessed by measuring the inhibition of contraction at a single concentration (200 nM); format: functional

Molecule | Potency (Cavia porcellus [1]) | Ratio [4] | Ratio [5] | Ratio [6] | Ratio [8] | Ratio [10] | Relative rate [11] | Agonist potency (Mus musculus [16]) | Ratio [18] | further results
C=CCN1CCC23c4c5ccc(O)c4OC2[C@H](NC(=O)/C=C/C(=O)OC)CCC3(O)C1C5 (stereo not given in full) | 5.8 | 1.1 | 6.4 | 2.2 | 4 | 1 | – | – | – | Inhibition (Cavia porcellus [2]): 40%; Agonist potency (Mus musculus [3]): 34; Ratio [7]: 1.7; Ratio [9]: 1.9
COC(=O)/C=C/C(=O)N[C@@H]1CC[C@@]2(O)[C@H]3Cc4ccc(O)c5c4[C@@]2(CCN3CC2CC2)[C@H]1O5 | 5 | 1.1 | – | 6 | 10.6 | 1 | 1 | – | – | Ratio [12]: 1.8; Ratio [13]: 18.8; Ratio [14]: 3.9; Ratio [15]: 1.3
O=C(CBr)N[C@@H]1CCC2(O)C3Cc4ccc(O)c5c4C2(CCN3CC2CC2)C1O5 (stereo not given in full) | 58 | 1.5 | 1.7 | 3.3 | 1.4 | 0.73 | – | 31 | 0.78 | Inhibition (Mus musculus [17]): 20%
O=C1C=CC(=O)N1[C@@H]1CCC2(O)C3Cc4ccc(O)c5c4C2(CCN3CC2CC2)C1O5 (stereo not given in full) | 2 | 0.81 | 1.3 | 1.3 | 1.1 | 0.94 | 450 | 52 | 1.4 | Inhibition (Mus musculus [17]): 35%
O=C(N[C@@H]1CCC2(O)C3Cc4ccc(O)c5c4C2(CCN3CC2CC2)C1O5)C(=O)c1ccccc1 (stereo not given in full) | 24 | 0.87 | – | 1.48 | 6.5 | 0.93 | – | 51 | – | Inhibition (Cavia porcellus [19]): 22%; Inhibition (Mus musculus [20]): 44%; Ratio [21]: 0.56; Ratio [22]: 0.51
C#CC(=O)N[C@@H]1CCC2(O)C3Cc4ccc(O)c5c4C2(CCN3CC2CC2)C1O5 (stereo not given in full) | 56 | 1.3 | – | 2.6 | – | 0.84 | – | – | – | Inhibition (Cavia porcellus [19]): 53%; Inhibition (Mus musculus [20]): 50%; Ratio [22]: 1.06; Ratio [23]: 1.5; Ratio [24]: 5
CCOc1ccc2c(c1)C1(C)CCN(CC3CC3)C(C2=O)C1C (stereo not given) [ETHYLKETAZOCINE] | – | – | – | – | – | – | – | – | – | pIC50 (Cavia porcellus [25]; Cavia porcellus, Muscle tissue): 8.01
CC(=O)/C=C/C(=O)N[C@@H]1CCC2(O)C3Cc4ccc(O)c5c4C2(CCN3CC2CC2)C1O5 (stereo not given in full) | 4.5 | 5 | – | 12.5 | 30 | 0.9 | 225 | 31 | – | inhibition (Cavia porcellus [26]): inactive
O=C(CSSc1ccccc1[N+](=O)[O-])N[C@@H]1CCC2(O)C3Cc4ccc(O)c5c4C2(CCN3CC2CC2)C1O5 (stereo not given in full) | 1.1 | 0.98 | 2.5 | 1.3 | 1.8 | 0.5 | – | 70 | 1.3 | inhibition (Cavia porcellus [27]): inactive
COC(=O)CCC(=O)N[C@@H]1CCC2(O)C3Cc4ccc(O)c5c4C2(CCN3CC2CC2)C1O5 (stereo not given in full) | 5.3 | – | – | – | – | – | – | – | – | Inhibition (Cavia porcellus [2]): 10%; Ratio [28]: 1; Ratio [29]: 0.92
6beta-[(Chloromercuri)acetamido]-17-(cyclopropyl-methyl)-4,5alpha-epoxy-3,14-duhydroxymorphinan Methanesulphonate [listing 1 of 2 here] | – | – | – | – | – | – | – | – | – | pIC50 (Cavia porcellus [25]): 6.52
6beta-[(Chloromercuri)acetamido]-17-(cyclopropyl-methyl)-4,5alpha-epoxy-3,14-duhydroxymorphinan Methanesulphonate [listing 2 of 2 here] | – | 2.6 and 0.9 | 4.2 | – | 0.57 | 1 | – | – | 1.3 | Potency (Cavia porcellus [1]; Muscle tissue): 50; inhibition (Cavia porcellus [30]): 26%; Potency (Mus musculus [31]): 54 nM; inhibition (Mus musculus [32]): 20%; Ratio [33]: 0.74; Ratio [34]: 0.75; Ratio [35]: 1.1; Ratio [29]: 1.2
COC(=O)C=CC(=O)N[C@@H]1CCC2(O)C3Cc4ccc(O)c5c4C2(CCN3CC2CC2)C1O5 (stereo not given in full) | – | – | – | – | – | – | 0.5 | – | – | –
O=C(CN1C(=O)C=CC1=O)N[C@@H]1CCC2(O)C3Cc4ccc(O)c5c4C2(CCN3CC2CC2)C1O5 (stereo not given in full) | 0.6 | 1.8 | 3.3 | 1.5 | – | 0.71 | 450 | 240 nM | 0.92 | Inhibition (Cavia porcellus [2]): 59%; Inhibition (Cavia porcellus [19]): 21%; Ratio [36]: 30; Ratio [37]: 0.71
O=C(N[C@@H]1CC[C@@]2(O)[C@H]3Cc4ccc(O)c5c4[C@@]2(CCN3CC2CC2)[C@H]1O5)c1ccccc1 | 201 | 1 | – | 1.4 | 1.9 | 0.91 | – | – | – | Inhibition (Cavia porcellus [19]): 39%; Agonist potency (Mus musculus [38]): 29 nM; Inhibition (Mus musculus [17]): 50%; Ratio [22]: 2.3
C=C(Cl)C(=O)N[C@@H]1CCC2(O)C3Cc4ccc(O)c5c4C2(CCN3CC2CC2)C1O5 (stereo not given in full) | 1.1 | 1.6 | – | 13.4 | 6 | 0.93 | 0.4 | – | 0.88 | inhibition (Cavia porcellus [27]): inactive; Agonist potency (Mus musculus [38]): 44
